Hits are enriched below; roughly 12% of the tested compounds scored in any of these assays.
Wee1 stabilizer: human Wee1 degradation inhibition, primary screen; actives 1.2% (n = 220,000); reporter increase, % at 5 µM; HeLa Luc-Wee1K328M stability, luciferase luminescence; 100% = proteasome inhibitor MG132 effect; P30291;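 active = activation above the mean of all tested compounds plus 3 SD, set per screening run, cut at about 8.8% in these data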;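 note: cells exposed to compound for 20 h before luminescence read; 0% = DMSO alone and 100% = MG132 at 30 µM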
Target sequence (P30291 whole entry K328M): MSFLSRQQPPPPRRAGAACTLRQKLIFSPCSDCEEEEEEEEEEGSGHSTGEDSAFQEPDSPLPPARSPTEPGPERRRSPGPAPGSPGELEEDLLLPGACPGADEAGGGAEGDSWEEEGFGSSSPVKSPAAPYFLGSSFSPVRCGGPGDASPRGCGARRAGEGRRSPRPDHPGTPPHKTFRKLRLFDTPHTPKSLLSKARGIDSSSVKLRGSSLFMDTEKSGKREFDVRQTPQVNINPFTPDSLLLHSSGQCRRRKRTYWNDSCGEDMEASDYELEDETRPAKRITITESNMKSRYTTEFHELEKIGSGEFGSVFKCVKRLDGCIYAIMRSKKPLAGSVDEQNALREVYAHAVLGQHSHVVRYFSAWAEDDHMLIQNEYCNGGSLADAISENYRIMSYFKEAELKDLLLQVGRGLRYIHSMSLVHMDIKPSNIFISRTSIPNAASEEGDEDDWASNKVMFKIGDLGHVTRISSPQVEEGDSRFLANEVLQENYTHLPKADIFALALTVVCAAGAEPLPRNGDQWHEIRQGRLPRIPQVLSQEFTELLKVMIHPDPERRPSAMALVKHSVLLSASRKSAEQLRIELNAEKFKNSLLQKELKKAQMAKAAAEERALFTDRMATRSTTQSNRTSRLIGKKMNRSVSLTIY
Lmaj promast: Leishmania major promastigote growth inhibition | Leishmania major promastigotes, resazurin fluorescence viability | inhibition, % at 10 µM | actives 9% (n = 200,000) | AID 1063;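 note: promastigotes grown with compound for 44 hours at 28 °C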
Arbovirus anti: antivirals against arbovirus infection. arbovirus infection cell-based antiviral screen. inhibition, % at 10 µM. actives 0.37% (n = 200,000); in the data active = inhibition above about 30%
Rad51 HR inh: blocks human Rad51 in homologous recombination | actives 0.085% (n = 200,000) | AID 1385 | Q06609 | inhibition, % at 10 µM | hRad51 DNA strand exchange, fluorescence dequenching;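 active = inhibition above 40% at the single screening dose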;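 note: 0% = DMSO control wells and 100% = blanks with heterologous ssDNA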
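material = hRad51 filaments on single-stranded DNA | timing = filaments 15 min 37 °C, then compound 30 min | signal = FRET fluorescence dequenching, excitation 485 nm, emission 520 nm | benchmarks = control wells and blank wells on each plate | evaluation = percent inhibition relative to plate controls and blanks | compound = 10 µM final, single point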
CHOP inh: inhibitors of CHOP induction in ER stress response | inhibition, % at 10 µM | CHO-K1 CHOP-promoter luciferase, tunicamycin-induced, 15-18 h | actives 3.8% (n = 220,000);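 active = compounds that reduced the stress-induced luciferase reporter signal by more than about 70% of percent inhibition, limit read from the data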;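 note: 0% = tunicamycin plus vehicle and 100% = wells without tunicamycin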
PKD1 kinase inh: blocks activity of human protein kinase D1. Q15139. PKD1 kinase fluorescence polarization assay. inhibition, % (test concentration not listed). actives 0.056% (n = 200,000). AID 797
The depositor's hits bear a star; i = inactive; · = not tested or not shown. Cut-off read from the data, not from the text of the source, unless noted: active = inhibition above about 50%; inactive = the rest.

SMILES | Wee1 stabilizer | Lmaj promast | Arbovirus anti | Rad51 HR inh | CHOP inh | PKD1 kinase inh
Cc1ccccc1C(=O)NC(=S)Nc1ccc(Cc2ccncc2)cc1 | 3.8 | 53.1* | 1.2 | -5.3 | 20.0 | -2.4
OCCN(CCO)CC(O)COc1ccc(Br)cc1 (stereo unspecified) | 1.4 | · | · | 13.8 | 9.9 | ·
COC(=O)c1ccccc1-c1ccc(C(c2c(C)[nH][nH]c2=O)c2c(C)[nH][nH]c2=O)o1 | 1.0 | 100.2* | -10.5 | · | -78.0 | 3.8
Cc1ccc(NC(=O)CSc2ncn(-c3ccccc3)n2)cc1C | -2.3 | 97.4* | -3.9 | -0.9 | 2.6 | -7.4
COCC(=O)Oc1c(S(=O)(=O)c2ccc(C)cc2)c(C)nn1-c1ccccc1 | -2.4 | -15.7 | 0.7 | -8.8 | 5.1 | -17.6
O=C1CC(Cc2ccccc2)C(=O)N1CCc1ccc2c(c1)OCO2 (stereo unspecified) | -2.4 | 100.2* | -6.5 | 3.9 | 24.2 | 1.6
O=C(NCCn1cc(SCc2ccc(F)cc2)c2ccccc21)c1ccccc1F | 4.1 | 95.0* | -23.1 | 4.0 | 20.4 | -3.1
CC(=O)N1c2ccccc2C(C)CC12CCCCC2 (stereo unspecified) | 0.5 | 2.1 | 2.2 | 1.4 | 84.5* | 0.2
O=C(OCCN1CCCCC1)c1ccc(Cl)cc1 | 2.7 | -4.9 | 6.4 | 3.2 | -15.4 | 1.6
Cc1cccc(NC(=S)NCC23C=CC(O2)C2C(=O)N(c4ccc(Cl)cc4)C(=O)C23)c1 (stereo unspecified) | -0.1 | 52.8* | 1.3 | 4.0 | 20.3 | 2.8
CCCc1ccc(-c2cc(C(=O)Nc3ccc([N+](=O)[O-])cn3)c3ccccc3n2)cc1 | -2.4 | 75.7* | 10.9 | 6.2 | 38.2 | -8.6
COc1ccc([N+](=O)[O-])cc1NC(=O)COC(=O)c1ccccc1C(=O)c1ccccc1 | 0.6 | 92.2* | 1.4 | 7.6 | 23.4 | -9.0
COc1cc2nc(-c3ccc(Br)o3)oc(=O)c2cc1OC | 4.0 | -6.7 | 9.3 | 5.3 | -1.7 | -8.6
C#CCOCCOCCOCCNc1nc(N2CCN(C(=O)[C@H](CCC(=O)O)n3cc(C(N)CO)nn3)CC2)nc(N2CCN(C(=O)[C@H](CCC(=O)O)n3cc(C(N)[C@H](C)CC)nn3)CC2)n1 (stereo partly specified) | 0.3 | -2.0 | 1.9 | · | 14.1 | 9.4
OCCNCCOc1ccccc1-c1ccccc1 | -0.5 | 1.1 | 8.0 | -0.1 | 30.1 | -2.0
CC(C)(C)c1ccc(C(=O)N2CCC(=O)N(C(CO)Cc3ccccc3)CC2)cc1 (stereo unspecified) | 0.7 | -5.2 | 2.0 | -2.3 | -1.0 | 2.4
COc1cc(/C=C2\SC(=O)N(CCN)C2=O)ccc1OS(=O)(=O)c1cc(C)ccc1C | -3.4 | 100.1* | -18.5 | 4.6 | 93.0* | 0.7
CCCCNS(=O)(=O)c1ccc2nc(-c3cccs3)cc(C(=O)NCC(OC)OC)c2c1 | 1.6 | -2.9 | 4.3 | · | 16.1 | -8.5
COC(=O)CSc1nccc(C)n1 | 3.8 | -2.1 | -5.7 | · | 16.7 | -4.5
CCCN1CCC(NC(=S)Nc2ccc([N+](=O)[O-])cc2)CC1 | -0.9 | 82.8* | -14.9 | · | 15.9 | -4.1
O=C(Nc1nnc(C2CC2)s1)c1n[nH]c(=O)c2ccccc12 | -2.2 | · | · | -2.7 | -8.8 | ·
O=C1NN(c2cccc(Br)c2)C(=O)/C1=C/c1ccc(-c2cc([N+](=O)[O-])ccc2O)o1 | -2.4 | · | · | 18.8 | 104.3* | ·
CCN(CC)S(=O)(=O)c1cccc(C(=O)OCC(=O)c2ccc3c(c2)OCCO3)c1 | 4.2 | -5.2 | 9.3 | · | 18.4 | -7.8
O=C(Nc1cccnc1)C1CCCN(S(=O)(=O)c2cccc3nsnc23)C1 (stereo unspecified) | -3.3 | -2.1 | 6.4 | 0.2 | -20.0 | -9.8
COc1cccc(C(=O)Nc2c[nH]c(=O)[nH]c2=O)c1 | -1.3 | · | · | 5.0 | -4.9 | ·
SMILES | Wee1 stabilizer | Lmaj promast | Arbovirus anti | Rad51 HR inh | CHOP inh | PKD1 kinase inh
O=C1c2ccccc2NC(c2ccc(-c3ccc(Br)cc3)o2)N1O (stereo unspecified) | 0.7 | 98.9* | -34.6 | -0.9 | 63.2 | 2.4
O=C(N1CCN(c2ccccc2F)CC1)C1(c2cccs2)CCOCC1 | -3.1 | 0.5 | 7.6 | -4.9 | -2.2 | 1.1
COc1ccc(/C=C2\SC(=O)N(CCC(=O)Nc3ccccc3)C2=O)cc1OC | -1.5 | 53.2* | 2.5 | -7.5 | 43.6 | -12.9
COc1cccc(NC(=S)N2CCCN(Cc3ccc(F)cc3)C2)c1 | -1.3 | 87.3* | 8.8 | -4.1 | 4.5 | -4.7
CC(C)(C)OC(=O)C(C)(C)Sc1nnc(N)s1 | -0.4 | · | · | 25.4 | 6.6 | ·
N/C(Cc1ccc(Cl)cc1)=N\OC(=O)c1cccc2ccccc12 | 4.0 | 99.0* | 9.7 | 5.3 | 44.7 | -7.1
CCSc1nnc(NC(=O)c2ccc(S(=O)(=O)N(C)C)cc2)s1 | 3.1 | 0.8 | 8.8 | -16.2 | -8.1 | -12.2
CC(=O)N[C@@H](C)C(=O)N1CCN(S(=O)(=O)c2ccc(Cl)cc2)CC1 | 1.4 | -5.0 | 1.3 | -1.4 | 9.8 | 4.0
COc1cccc2[nH]c3c(N4CCN(Cc5ccc6c(c5)OCO6)CC4)ncnc3c12 | -0.4 | 89.0* | -19.9 | · | 54.7 | 1.5
N#CCC(=O)c1ccccc1Oc1ccc(Cl)cc1 | -2.9 | -6.2 | 1.0 | -15.1 | 2.8 | -2.3
COc1ccc(CCNCC(O)Cn2c3ccccc3c3ccccc32)cc1OC (stereo unspecified) | -2.6 | 100.3* | -23.2 | 6.3 | 16.2 | -10.8
O=C(c1ccc(OC2CCN(Cc3ccccn3)CC2)cc1)N1CCCCO1 | 0.5 | 67.2* | 1.1 | · | 4.1 | 8.8
CCOc1ccc2nc(N3C(=O)/C(=C/c4ccc(Cl)cc4)NC3=S)sc2c1 | -0.1 | -4.4 | -13.5 | -18.4 | 104.6* | 0.4
COc1cc(/C=C(/C#N)c2nc(-c3cc4ccccc4oc3=O)cs2)cc([N+](=O)[O-])c1O | -1.0 | · | · | 0.1 | 11.4 | ·
Cc1ccccc1/C=N/Nc1nc2ccccc2c(=O)n1O | 1.8 | · | · | 19.1 | -19.2 | ·
COCCCNc1c2c3c(cccc3[nH]c1=O)C(=O)c1ccccc1-2 | 8.2 | 11.9 | -31.1 | i | 22.1 | 109.6*
CCOc1ccc(NC(=O)CCC(=O)NNC(=O)Nc2ccc(Cl)cc2)cc1 | -2.0 | 1.2 | 7.0 | 8.4 | -5.1 | 1.0
O=S(=O)(c1ccc(F)c(F)c1F)N1CCN(C(=S)Nc2ccccc2)CC1 | 3.3 | 4.3 | 10.9 | -0.6 | 38.2 | -2.6
COc1c(C)cc(Br)cc1C(=O)Nc1ccc(Cc2ccncc2)cc1 | -0.7 | 96.5* | -29.6 | 1.5 | 45.2 | 2.0
CC1CCC/C(=N/Nc2nc3ccccc3s2)C1 (stereo unspecified) | 2.5 | 51.6* | -0.4 | 2.6 | 7.2 | 8.9
Nc1ccc(CN2CCOCC2)cc1 | 7.2 | -6.8 | -1.3 | -10.1 | 4.5 | -2.3
